From ChEMBL document CHEMBL2062411, “Structure-activity relationship study of selective excitatory amino acid transporter subtype 1 (EAAT1) inhibitor 2-amino-4-(4-methoxyphenyl)-7-(naphthalen-1-yl)-5-oxo-5,6,7,8-tetrahydro-4H-chromene-3-carbonitrile (UCPH-101) and absolute configurational assignment using infrared and vibrational …” (J Med Chem, 2012)

Experiments:
Assay type in all cases: cell-based
[1] = biological target: Excitatory amino acid transporter 1 (Homo sapiens, UniProt P43003); test: Inhibition of human EAAT1 expressed in HEK293 cells assessed as inhibition of 3[H]-D-Aspartate uptake after 6 mins by scintillation counting method
Sequence of Excitatory amino acid transporter 1 (P43003 whole entry): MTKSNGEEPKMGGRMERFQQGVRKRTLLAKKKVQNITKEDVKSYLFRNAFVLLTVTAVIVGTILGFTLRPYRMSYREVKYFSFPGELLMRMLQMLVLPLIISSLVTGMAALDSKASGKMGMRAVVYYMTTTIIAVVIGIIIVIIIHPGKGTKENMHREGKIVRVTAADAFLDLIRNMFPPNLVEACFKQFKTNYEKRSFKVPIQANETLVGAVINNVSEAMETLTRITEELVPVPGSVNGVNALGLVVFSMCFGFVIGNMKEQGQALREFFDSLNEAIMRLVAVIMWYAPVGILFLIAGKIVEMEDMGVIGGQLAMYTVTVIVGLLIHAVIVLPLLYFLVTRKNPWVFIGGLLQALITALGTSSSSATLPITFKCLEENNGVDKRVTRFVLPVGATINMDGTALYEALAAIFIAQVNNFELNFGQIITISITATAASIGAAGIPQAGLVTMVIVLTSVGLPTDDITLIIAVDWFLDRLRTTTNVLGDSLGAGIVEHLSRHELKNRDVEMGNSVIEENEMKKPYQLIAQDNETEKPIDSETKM
How it was run: (§1)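 HEK293 cell lines expressing EAAT1, EAAT2 or EAAT3 were cultured and assayed for [³H]-D-aspartate uptake, following an earlier published protocol. Inhibition is reported as IC50 in μM, with pIC50 ± SEM.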

[2] = biological target: T1, Excitatory amino acid transporter 3 (Homo sapiens, UniProt P43005); test: Inhibition of human EAAT3 expressed in HEK293 cells assessed as inhibition of 3[H]-D-Aspartate uptake after 6 mins by scintillation counting method; how it was run: as §1
T1 sequence (P43005 whole entry): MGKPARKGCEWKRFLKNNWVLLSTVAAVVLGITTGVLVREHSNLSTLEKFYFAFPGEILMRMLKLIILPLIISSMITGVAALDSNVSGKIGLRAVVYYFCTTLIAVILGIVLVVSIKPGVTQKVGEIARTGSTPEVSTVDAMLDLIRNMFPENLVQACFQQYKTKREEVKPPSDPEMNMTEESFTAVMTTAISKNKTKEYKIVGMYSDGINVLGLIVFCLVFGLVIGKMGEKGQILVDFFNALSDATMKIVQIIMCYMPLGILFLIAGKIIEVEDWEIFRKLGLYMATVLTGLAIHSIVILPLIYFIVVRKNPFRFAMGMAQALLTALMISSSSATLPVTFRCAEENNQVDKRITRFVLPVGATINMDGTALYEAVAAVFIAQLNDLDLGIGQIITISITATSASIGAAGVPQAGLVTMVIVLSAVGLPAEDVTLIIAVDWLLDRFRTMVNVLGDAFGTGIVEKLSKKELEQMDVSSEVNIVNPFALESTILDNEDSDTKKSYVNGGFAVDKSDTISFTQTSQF

[3] = biological target: Excitatory amino acid transporter 2 (Homo sapiens, UniProt P43004); test: Inhibition of human EAAT2 expressed in HEK293 cells assessed as inhibition of 3[H]-D-Aspartate uptake after 6 mins by scintillation counting method; how it was run: as §1
Sequence of Excitatory amino acid transporter 2 (P43004 whole entry): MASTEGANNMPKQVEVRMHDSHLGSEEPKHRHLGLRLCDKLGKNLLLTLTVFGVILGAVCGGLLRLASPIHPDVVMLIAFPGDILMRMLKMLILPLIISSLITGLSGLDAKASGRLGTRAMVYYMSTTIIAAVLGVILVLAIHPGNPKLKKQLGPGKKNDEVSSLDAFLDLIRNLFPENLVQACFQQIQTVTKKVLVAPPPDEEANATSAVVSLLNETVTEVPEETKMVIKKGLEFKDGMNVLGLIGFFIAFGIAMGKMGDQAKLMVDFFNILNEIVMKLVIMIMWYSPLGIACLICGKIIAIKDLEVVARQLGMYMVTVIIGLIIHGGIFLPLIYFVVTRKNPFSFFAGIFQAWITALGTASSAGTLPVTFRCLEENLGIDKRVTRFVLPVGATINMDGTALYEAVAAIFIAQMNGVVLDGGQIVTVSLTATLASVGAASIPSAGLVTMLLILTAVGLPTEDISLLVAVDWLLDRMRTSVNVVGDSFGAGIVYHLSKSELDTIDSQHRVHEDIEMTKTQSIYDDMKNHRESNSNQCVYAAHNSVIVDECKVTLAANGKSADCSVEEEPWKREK

Structure (SMILES)	IC50 ([1]; read-out: IC50)	IC50 [2]	IC50 ([1]; read-out: pIC50 (converted))	IC50 [3]
CC1C(C#N)=C(N)OC2=C1C(=O)CC(c1cccc3ccccc13)C2 (stereo unspecified)	0.42 µM			
N#CC1=C(N)OC2=C(C(=O)NC(c3ccccc3)C2)C1c1ccccc1 (stereo unspecified)	> 300 µM			
N#CC1=C(N)OC2=C(C(=O)CN(c3ccccc3)C2)C1c1ccccc1 (stereo unspecified)		> 100 µM	> 100 µM	> 100 µM
N#CC1=C(N)OC2=C(C(=O)CN(Cc3ccccc3)C2)C1c1ccccc1 (stereo unspecified)		> 300 µM	16.2 µM	> 300 µM
C[C@H](c1ccccc1)N1CC(=O)C2=C(C1)OC(N)=C(C#N)[C@@H]2c1ccccc1		> 300 µM	> 316 µM	> 300 µM
C[C@H](c1ccccc1)N1CC(=O)C2=C(C1)OC(N)=C(C#N)[C@H]2c1ccccc1		> 300 µM	3.72 µM	> 300 µM

Now from value to molecule:

IC50 ([1]; read-out: IC50)	IC50 [2]	IC50 ([1]; read-out: pIC50 (converted))	IC50 [3]	Structure (SMILES)
3.9 µM				N#CC1=C(N)OC2=C(C(=O)CC(c3ccccc3)C2)C1c1ccccc1 (stereo unspecified)
> 300 µM				CC1(C)C(C#N)=C(N)OC2=C1C(=O)CC(c1ccccc1)C2 (stereo unspecified)
> 300 µM				N#CC1=C(N)OC2=C(C(=O)OC(c3ccccc3)C2)C1c1ccccc1 (stereo unspecified)
	> 100 µM	> 100 µM	> 100 µM	N#CC1=C(N)OC2=C(C(=O)CN(C(=O)c3ccccc3)C2)C1c1ccccc1 (stereo unspecified)
	> 300 µM	5.25 µM	> 300 µM	C[C@@H](c1ccccc1)N1CC(=O)C2=C(C1)OC(N)=C(C#N)[C@H]2c1ccccc1
	> 300 µM	> 316 µM	> 300 µM	C[C@@H](c1ccccc1)N1CC(=O)C2=C(C1)OC(N)=C(C#N)[C@@H]2c1ccccc1
